Assay outcomes (PubChem BioAssay)
TRPC4 block: TRPC4 (mouse) channel inhibition; Q9QUQ5; B-score at 10 µM; AID 2247; 300,000 tested, 0.39% active; HEK293 TRPC4beta/mu-opioid, DAMGO-evoked Fluo4 calcium flux; active compounds read low;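 active means B-score over 3 SD under the library average, no early fluorescence shift, positive overall ratio signal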
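Assay system: HEK293 cells with stable TRPC4beta plus mu-opioid receptor expression; Probe or stimulus: DAMGO in two steps, submaximal then maximal; Dosing: single-point compound dosing; Measured by: Fluo4 calcium-dye fluorescence, kinetic read; Read-out basis: B score from integrated Fluo4 fluorescence ratio.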
TRPC4 PAM: allosteric potentiators of mouse TRPC4 channel | Q9QUQ5 | HEK293 TRPC4beta/mu-opioid, DAMGO EC20, Fluo-4 Ca2+ flux; active compounds read high | B-score at 10 µM | 310,000 tested, 0.42% active | AID 2227;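 active means B-score of calcium response area above 5 SD of library B-scores, with initial fluorescence ratio within 5 SD of library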;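 further: B-score of integrated fluorescence ratio over time as area under calcium response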
TRPC4 agonist: opens the mouse TRPC4 cation channel | 310,000 tested, 0.49% active | AID 2237 | B-score at 10 µM | HEK293 TRPC4beta/mu-opioid, Fluo4 calcium fluorescence; active compounds read high;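 active means B-score above 5 SD of library B-scores, and initial fluorescence ratio not above library mean plus 5 SD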;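 further: positive B-score marks a calcium rise read as TRPC4 activation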
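Incubation: 45 min room-temperature Fluo4 loading, 110 s read / System: HEK293 cells stably co-expressing mouse TRPC4beta and mu-opioid receptor / Signal: Fluo4 fluorescence, kinetic / Control set: buffer (low) and maximal DAMGO (high) / Measure: integrated baseline-normalised fluorescence ratio, converted to per-well B score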
TRPC6 inh: mouse TRPC6 channel inhibition; Q61143; HEK293-TRPC6, membrane potential dye, ACh-evoked depolarization; active compounds read low; B-score at 10 µM; 310,000 tested, 1.1% active; AID 2553;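 active means B-score under library mean minus 3 SD, initial fluorescence not abnormally high, positive integrated signal ratio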;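 further: B-score derived from integrated fluorescence ratio over the kinetic read; more negative B-score means stronger inhibition of depolarization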
TRPC6 act: activates the mouse TRPC6 cation channel | 310,000 tested, 0.13% active | B-score at 10 µM | HEK293-TRPC6 membrane potential dye fluorescence; active compounds read high | Q61143;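 active means B-score of the integrated fluorescence ratio above library mean plus 3 SD, and starting fluorescence ratio within library mean plus 5 SD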;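 further: higher score means more depolarization so channel activation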
TRPC4 spec 2: mouse TRPC4 off-target activity of TRPC6 inhibitors, second screen; shares compounds with TRPC6 inh; inhibition, % at 10 µM; 920 tested, 42% active; HEK293 TRPC4/MOR, membrane potential dye fluorescence; channel activated by saturating DAMGO dose;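 active means compounds whose fluorescence signal differed from control wells by over 3 SD, either direction, in both duplicate plates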
TRPC4 spec: selectivity of TRPC6 inhibitors: effect on mouse TRPC4; 920 tested, 61% active; AID 2777; shares compounds with TRPC6 inh; activity change, negative = inhibition, % at 10 µM; HEK293 TRPC4/mu-opioid, membrane potential fluorescence;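 active means rise or fall in signal beyond 3 SD of buffer-only wells in both replicate plates, either sign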;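 further: integrated kinetic ratio of fluorescence range over baseline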
HEK293 MPD ctr 2-1: parental HEK293 nonspecific activity of TRPC6 inhibitors, second screen | shares compounds with TRPC6 inh | parental HEK293 membrane potential dye fluorescence; maximal acetylcholine challenge after compound addition | signal change vs control, % at 10 µM | 920 tested, 31% active | AID 2779;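 active means membrane potential signal moving either way by over 3 SD of the maximum-effect control, in both duplicate plates, meaning non-specific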
HEK293 MPD ctr-1: counter-screen for TRPC6 inhibitors: effect in parental HEK293 cells; shares compounds with TRPC6 inh; parental HEK293 membrane potential dye fluorescence; membrane potential signal change, % at 10 µM; 920 tested, 60% active; AID 2780;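 active means membrane potential signal shifting up or down by more than 3 SD of buffer-only wells, on both duplicate plates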
HEK293 MPD ctr-2: checks TRPC6 modulator effects in parental HEK293 cells | membrane potential dye fluorescence | 2,400 tested, 51% active | shares compounds with TRPC6 inh | membrane potential signal change, % at 10 µM | AID 488924;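 active means membrane potential signal moves up or down beyond 5 SD from buffer-only wells, on both duplicate plates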
HEK293 MPD ctr 2-2: second counter-screen for TRPC6 modulators: effect in parental HEK293 cells. inhibition, % at 10 µM. membrane potential dye fluorescence; after compound, maximal acetylcholine stimulation. AID 488926. shares compounds with TRPC6 inh. 2,400 tested, 14% active;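 active means membrane potential signal drops by more than 5 SD from the mean control signal, in both duplicate plates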;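 further: plate controls were acetylcholine ECmax control wells for no effect and buffer only wells for full effect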
TRPC4/MOR mod: selectivity of TRPC6 modulators against mouse TRPC4; percent change from control (negative = decrease, positive = increase), % at 10 µM; shares compounds with TRPC6 inh; 2,400 tested, 69% active; AID 488927; HEK293 TRPC4/mu-opioid, membrane potential fluorescence;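 active means membrane potential signal moved up or down beyond 5 SD of buffer control wells, in both duplicate plates, actives on both sides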;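 further: plate controls were assay buffer wells for no effect and DAMGO maximal-effect wells for full effect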
TRPC4/MOR inh 2: mouse TRPC4 off-target activity of TRPC6 modulators, second screen; shares compounds with TRPC6 inh; HEK293 TRPC4/mu-opioid, membrane potential dye fluorescence; stimulated with maximal-effect DAMGO; inhibition, % at 10 µM; 2,400 tested, 55% active; AID 488928;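 active means drop in membrane potential signal beyond 5 SD of the control wells in both duplicate plates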;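 further: TRPC4 counter screen for TRPC6 hits run under conditions tuned for TRPC6 not TRPC4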
TRPC6 inh conf: confirmation of mouse TRPC6 inhibitors | shares compounds with TRPC6 inh | HEK293-TRPC6, membrane potential dye, ACh-evoked depolarization | inhibition, % at 10 µM | 3,300 tested, 43% active;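 active means fluorescence ratio falls more than 5 SD below the full-stimulation control mean, in both duplicate runs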;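 further: integrated fluorescence ratio of peak minus minimum over baseline after agonist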
TRPC6 act conf: mouse TRPC6 activator confirmation; HEK293-TRPC6 membrane potential dye fluorescence, FDSS; AID 488961; activation, % at 10 µM; shares compounds with TRPC6 inh; 2,800 tested, 11% active;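 active means ratio signal rise beyond 5 SD above unstimulated control wells' mean, seen in both duplicate runs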;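 further: plate controls were buffer EC0 wells for no effect and acetylcholine ECmax response for full effect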
An asterisk follows results filed as active; i = inactive; . = not tested or not shown. Only some compounds are listed: those with a hit (about 2.3% of all), similar ones and a draw of the others.

SMILES	TRPC4 block	TRPC4 PAM	TRPC4 agonist	TRPC6 inh	TRPC6 act	HEK293 MPD ctr-2	HEK293 MPD ctr 2-2	TRPC4/MOR mod	TRPC4/MOR inh 2	TRPC6 inh conf	TRPC6 act conf	others
O=Cc1coc2ccc3ccccc3c2c1=O	i	i	i	i	i	.	.	.	.	.	.
Cc1ccc(S(=O)(=O)N2CCC(=O)N(CCOC(=O)Nc3cc(C)cc(C)c3)CC2)cc1	i	i	i	-8.3*	14*	i	i	12%*	i	90%*	142%*
CSc1ccc2c(c1)N(CCC1CCCCN1C)c1ccccc1S2 (stereo unspecified)	i	i	i	-6*	i	i	59%*	i	85%*	67%*	i
O=C(O)/C=C/c1cn(-c2ccccc2)nc1-c1ccc2c(c1)OCCO2	i	i	i	i	i	.	.	.	.	.	.
COc1ccc(CN2CCNC(=O)C2CC(=O)N2CCCCO2)cc1OC (stereo unspecified)	i	i	i	i	i	.	.	.	.	.	.
CCOC(=O)c1cnc2ccc(OCC)cc2c1N1CCN(C)CC1	i	i	i	-5.5*	i	-110%*	i	-18%*	43%*	i	i
O=[N+]([O-])c1ccc(Cl)c(NC2=NCCCCC2)c1	i	i	i	i	i	.	.	.	.	.	.
CN(C)CCN(C(=O)c1ccc(S(=O)(=O)N(C)c2ccccc2)cc1)c1nc2cc3c(cc2s1)OCO3	i	i	i	i	i	.	.	.	.	.	.
CCOC(=O)C1CCN(C2=C(NS(=O)(=O)c3ccc(Cl)cc3)C(=O)c3ccccc3C2=O)CC1	i	i	i	-6.1*	i	-78%*	i	-20%*	69%*	58%*	i
O=C(Nc1c(-c2ccccc2)nc2sccn12)c1ccccc1	i	i	i	i	i	.	.	.	.	.	.
N=C1CCCN1CC(=O)c1ccc(Cl)cc1	i	i	i	-5.1*	i	i	i	i	i	i	i
COc1ccccc1/C=C1\SC(=S)N(CCC(=O)Nc2nnc(C)s2)C1=O	i	i	i	i	i	.	.	.	.	.	.
CN(C)CCC(=O)N1c2ccccc2Sc2ccc(Cl)cc21	i	i	i	-8.5*	i	.	.	.	.	59%*	.	TRPC4 spec 2=i;TRPC4 spec=4.2%*;HEK293 MPD ctr 2-1=i;HEK293 MPD ctr-1=7.7%*
Cn1c(=O)[nH]c(=O)c2c1nc(N1CCN(Cc3ccccc3)CC1)n2CCCc1ccccc1	i	i	i	i	i	.	.	.	.	.	.
S=C(NCC1CC1)N/N=C/c1ccccc1Cl	i	i	i	i	i	.	.	.	.	.	.
Cc1cccc(-c2nc3c(c(=O)c4ccccc4n3C)c(=O)n2-c2ccccc2)c1	i	i	i	i	i	.	.	.	.	.	.
CC(C)C(NC(=O)c1ccc(C(C)(C)C)cc1)C(=O)NCCc1ccccn1 (stereo unspecified)	i	i	i	i	i	.	.	.	.	.	.
O=C(Nc1ccc2c(c1)OCCO2)C(=O)NC1CC1	i	i	i	i	i	.	.	.	.	.	.
CCOC(=O)c1c(NC(=O)CSc2ncccn2)sc2c1CCN(Cc1ccccc1)C2	i	i	i	-5.5*	i	i	i	-20%*	35%*	i	i
COC(=O)C1=C(C)N(Cc2ccccc2)C(=NCCc2ccccn2)N[C@H]1c1cccc(F)c1	i	i	88*	i	i	.	.	.	.	.	.
CCNc1c(NS(=O)(=O)c2ccc([N+](=O)[O-])cc2)c(=O)oc2ccccc12	i	i	i	i	i	.	.	.	.	.	.
OC12CCCCC1C(c1ccc3c(c1)OCO3)N(Cc1cccc(F)c1)CC2 (stereo unspecified)	i	i	i	i	i	.	.	.	.	.	.
COc1ccc(NC(=S)NNc2ccc([N+](=O)[O-])cc2S(=O)(=O)Nc2ccc(C)cc2C)cc1	i	i	i	-6.8*	i	.	.	.	.	i	i	TRPC4 spec 2=i;TRPC4 spec=i;HEK293 MPD ctr 2-1=i;HEK293 MPD ctr-1=i
O=C(CCc1ccccc1)NC1CCCc2ccccc21 (stereo unspecified)	i	i	i	-7.5*	i	.	.	.	.	i	i	TRPC4 spec 2=i;TRPC4 spec=6.5%*;HEK293 MPD ctr 2-1=i;HEK293 MPD ctr-1=5.4%*
COc1ccc(Nc2nc(NCC3CCCO3)c3ccccc3n2)c(OC)c1 (stereo unspecified)	-6*	i	i	-9.8*	i	.	.	.	.	75%*	i	TRPC4 spec 2=48%*;TRPC4 spec=-16%*;HEK293 MPD ctr 2-1=i;HEK293 MPD ctr-1=-223%*
O=C(Nc1ccc(O)cc1)/C(=C\C=C\c1ccccc1)NC(=O)c1ccccc1	i	i	i	-5.6*	i	i	i	i	37%*	i	i
CC(C)COc1ccc(S(=O)(=O)NNC(=O)c2cc3ccccc3o2)cc1	i	i	i	i	i	.	.	.	.	.	.
CCn1cc(CN2CCC(C(=O)Nc3ccc(Oc4ccccc4)nc3)CC2)cn1	i	i	i	i	i	.	.	.	.	.	.
